This is an account of results in ChEMBL document CHEMBL4725282, “Discovery of a Conformationally Constrained Oxazolidinone with Improved Safety and Efficacy Profiles for the Treatment of Multidrug-Resistant Tuberculosis” (J Med Chem, 2020).

SMILES strings stand for the structures. In brackets after ≈: the same amount, converted by molar mass.

Data set [1] can be described thus: Terminal half life in Balb/c mouse at 2.5 mg/kg, iv by LC-MS/MS analysis. The class given is ADME, organism-based. The note with it: in vivo, read-out: beta t1/2 (converted). An outline of the steps:
(§1)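 Female BALB/c mice, 20-25 g, five per route. Dosed 25 mg/kg p.o. in 0.5% carboxymethyl cellulose or 2.5 mg/kg i.v. in 10% DMSO/saline. Blood sampled 5 min-72 h (p.o.) or 2 min-48 h (i.v.), quantified by LC/MS/MS with ESI+. Parameters by non-compartmental analysis; F = (AUCpo×dose_iv)/(AUCiv×dose_po)×100%.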

The target in data set [2] is Voltage-gated inwardly rectifying potassium channel KCNH2 (Homo sapiens, UniProt Q12809). Nature of the data set: Inhibition of human ERG expressed in HEK293 cells by whole cell manual patch clamp method. The class given is cell-based. In a few lines: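 HEK293 cells stably transfected with hERG; currents recorded by whole-cell manual patch clamp at 25 °C, sampled at 10 kHz. Five concentrations (0.3–30 μM) in duplicate for IC50; dofetilide as positive control.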

A further data set relates to HepG2. Nature of the data set: Cytotoxicity against human HepG2 cells assessed as reduction in cell viability measured after 48 hrs by MTT assay. The class given is cell-based. The note with it: HepG2, 48 h. In a few lines: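 Cytotoxicity on Vero or HepG2 cells by MTT assay, run as previously reported.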
The nature of data set [3]: MRT (0 to t) in Balb/c mouse at 25 mg/kg, po by LC-MS/MS analysis. The class given is ADME, organism-based. To be noted: in vivo. In a few lines:
(§2)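 Female BALB/c mice (20–25 g), five per route. Oral dose 25 mg/kg in 0.5% carboxymethyl cellulose; i.v. dose 2.5 mg/kg in 10% DMSO/physiological saline. Blood sampled 5 min–72 h after p.o. and 2 min–48 h after i.v. Analyte quantified by LC/MS/MS (ESI positive, C18, isocratic methanol/water). Parameters from non-compartmental analysis.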

The nature of data set [4]: Stability in CD-1 mouse liver microsome assessed as parent compound remaining at 1 uM measured after 30 mins in presence of NADPH by LC-MS/MS analysis. To be noted: liver microsomes, read-out: Stabilty. The class given is ADME. An outline of the steps: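 Liver microsomes (male CD-1 mouse or pooled human), 1 mg/mL protein, compound 1 µM, 37°C with shaking. Started with 1 mM NADPH or run without cofactor. Quenched with ice-cold ACN/MeOH containing internal standard. Parent quantified by LC-MS/MS; 30 min concentration normalised to time zero.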

The nature of data set [5]: AUC (0 to t) in Balb/c mouse at 2.5 mg/kg, iv by LC-MS/MS analysis. The class given is ADME, organism-based. The arrangement: dose 2.5 mg/kg. The note with it: in vivo. An outline of the steps:
as §2

For data set [6], the system named is Mycobacterium tuberculosis. Description: Antitubercular activity against Mycobacterium tuberculosis H37Rv incubated for 7 days by microplate alamar blue assay. The class given is functional. The note with it: 168 h, time 7 day. An outline of the steps:
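MIC determined by microplate alamar blue assay (MABA) following a published protocol.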

Data set [7] is described as follows: Tmax in Balb/c mouse at 25 mg/kg, po by LC-MS/MS analysis. The class given is ADME, organism-based. To be noted: in vivo. An outline of the steps: as §1
Data set [8] is described as follows: MRT (0 to infinity) in Balb/c mouse at 25 mg/kg, po by LC-MS/MS analysis. To be noted: in vivo. The class given is ADME, organism-based. An outline of the steps: as §2
The nature of data set [9]: Inhibition of mitochondrial protein synthesis in rat H9c2 cells measured after 5 days by ELISA. The class given is cell-based. To be noted: H9c2, 120 h. In a few lines: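 H9C2 cells in DMEM with 10% FBS, seeded 1500/well. After 18 h, compound added at final 0.03–200 μM (3-fold series), then 5 days at 37 °C, 5% CO2; 0.5% DMSO negative control. MPS inhibition read by MitoBiogenesis In-Cell ELISA; IC50 calculated.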

Data set [10] addresses T1, Amine oxidase [flavin-containing] A (Homo sapiens, UniProt P21397).
T1 sequence (P21397 whole entry): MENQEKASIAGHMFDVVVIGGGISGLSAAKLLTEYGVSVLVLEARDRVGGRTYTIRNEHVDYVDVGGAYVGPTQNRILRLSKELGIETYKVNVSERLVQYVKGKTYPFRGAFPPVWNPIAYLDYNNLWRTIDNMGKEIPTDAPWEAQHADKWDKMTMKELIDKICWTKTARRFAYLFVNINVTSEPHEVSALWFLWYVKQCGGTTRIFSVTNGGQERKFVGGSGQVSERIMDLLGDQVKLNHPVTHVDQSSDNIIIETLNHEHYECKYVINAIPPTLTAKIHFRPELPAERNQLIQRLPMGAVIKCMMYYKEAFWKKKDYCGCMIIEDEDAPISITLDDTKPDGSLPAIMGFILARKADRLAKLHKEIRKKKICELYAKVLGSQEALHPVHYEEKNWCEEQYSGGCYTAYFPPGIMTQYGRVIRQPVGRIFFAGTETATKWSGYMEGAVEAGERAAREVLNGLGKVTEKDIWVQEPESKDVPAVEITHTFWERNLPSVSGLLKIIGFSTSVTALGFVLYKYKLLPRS
Description: Inhibition of recombinant human MAOA expressed in baculovirus infected insect cells using kynuramine as substrate measured after 20 mins by LC-MS/MS analysis. An outline of the steps: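 Recombinant human MAO-A or MAO-B (50 μg/mL) in 100 mM potassium phosphate pH 7.4 with 5 mM MgCl2. Kynuramine substrate at 50 μM (MAO-A) or 25 μM (MAO-B). […] 4-Hydroxyquinoline formation measured by LC-MS/MS versus vehicle; IC50 derived.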

Data set [11] in a line: Mutagenicity in Salmonella typhimurium TA100 up to 1000 ug measured after 48 to 72 hrs in absence of S9 fraction by Ames test. The class given is toxicity. The note with it: salmonella enterica subsp. enterica serovar typhimurium, dose <=1000 µg, time 48-72 hrs. An outline of the steps:
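Mini-Ames test in S. typhimurium TA100, up to 1000 μg/well, DMSO vehicle. Run with 10% S9 mix or PBS in molten top agar on minimal agar, 37 °C for 48-72 h. Revertants counted manually. Positive if revertants rise ≥2-fold over vehicle mean in a dose-related manner.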

The nature of data set [12]: AUC (0 to infinity) in Balb/c mouse at 2.5 mg/kg, iv by LC-MS/MS analysis. The arrangement: time infinity, route intravenous, dose 2.5 mg/kg. The class given is ADME, organism-based. The note with it: in vivo. An outline of the steps:
as §2

A short description of data set [13]: Mutagenicity in Salmonella typhimurium TA98 up to 1000 ug measured after 48 to 72 hrs in presence of S9 fraction by Ames test. The class given is toxicity, subcellular. The note with it: salmonella enterica subsp. enterica serovar typhimurium, dose <=1000 µg, time 48-72 hrs. In a few lines:
(§3)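 Mini-Ames, plate incorporation in 6-well format. Bacteria, compound (DMSO vehicle, top 1000 µg/well), and 10% S9 mix or PBS were mixed into molten agar at 45°C and poured over minimal agar, then incubated 37°C for 48-72 h. Revertants were counted manually and the background lawn inspected. A result is positive at ≥2-fold the mean vehicle revertants with a dose-related increase.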

Data set [14] is described as follows: Terminal half life in Balb/c mouse at 25 mg/kg, po by LC-MS/MS analysis. The class given is ADME, organism-based. To be noted: in vivo, read-out: beta t1/2 (converted). In a few lines: as §1
Data set [15] can be described thus: Mutagenicity in Salmonella typhimurium TA98 up to 1000 ug measured after 48 to 72 hrs in absence of S9 fraction by Ames test. The class given is toxicity. The note with it: salmonella enterica subsp. enterica serovar typhimurium, dose <=1000 µg, time 48-72 hrs. In a few lines: as §3

Sequence of Voltage-gated inwardly rectifying potassium channel KCNH2 (Q12809 whole entry): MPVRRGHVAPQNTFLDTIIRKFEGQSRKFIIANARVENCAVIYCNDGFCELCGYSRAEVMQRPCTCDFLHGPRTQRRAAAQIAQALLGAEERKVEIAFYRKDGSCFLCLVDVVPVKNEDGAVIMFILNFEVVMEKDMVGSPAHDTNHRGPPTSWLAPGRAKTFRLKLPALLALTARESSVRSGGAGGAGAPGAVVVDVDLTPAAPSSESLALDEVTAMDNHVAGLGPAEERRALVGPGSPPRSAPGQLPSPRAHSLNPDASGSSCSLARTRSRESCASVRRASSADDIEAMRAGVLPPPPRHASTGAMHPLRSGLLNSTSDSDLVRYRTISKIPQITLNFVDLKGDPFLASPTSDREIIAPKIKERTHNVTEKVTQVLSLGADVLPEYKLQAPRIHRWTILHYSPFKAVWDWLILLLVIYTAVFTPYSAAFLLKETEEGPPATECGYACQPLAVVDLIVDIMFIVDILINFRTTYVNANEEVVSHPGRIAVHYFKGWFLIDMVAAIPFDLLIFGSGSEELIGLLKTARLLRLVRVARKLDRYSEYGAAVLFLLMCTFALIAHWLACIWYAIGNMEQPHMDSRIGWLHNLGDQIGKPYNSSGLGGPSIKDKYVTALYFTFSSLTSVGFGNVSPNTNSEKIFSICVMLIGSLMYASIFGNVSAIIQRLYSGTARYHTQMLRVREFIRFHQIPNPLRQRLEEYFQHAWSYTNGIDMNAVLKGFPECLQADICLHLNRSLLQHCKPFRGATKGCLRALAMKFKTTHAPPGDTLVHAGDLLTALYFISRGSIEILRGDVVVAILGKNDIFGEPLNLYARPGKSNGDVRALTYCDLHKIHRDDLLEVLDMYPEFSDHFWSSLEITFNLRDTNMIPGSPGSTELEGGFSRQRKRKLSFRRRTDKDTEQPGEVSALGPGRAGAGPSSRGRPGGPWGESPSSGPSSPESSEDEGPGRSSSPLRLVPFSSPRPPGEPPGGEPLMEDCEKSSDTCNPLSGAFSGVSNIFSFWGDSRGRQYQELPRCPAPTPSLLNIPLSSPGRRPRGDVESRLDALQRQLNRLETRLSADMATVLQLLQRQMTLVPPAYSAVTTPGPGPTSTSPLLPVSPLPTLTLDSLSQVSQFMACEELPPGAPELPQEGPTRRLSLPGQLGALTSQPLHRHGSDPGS

Take `CC(=O)NC[C@@H]1OC(=O)N2c3cc(F)c(N4CC[S+]([O-])CC4)cc3OC[C@@H]12`: the results for the half-life in data set [1] and in [14] were 3.81 h and 6.28 h, respectively. Also, the IC50 in data set [2] is above 30 µM; in the data set with HepG2, above 64 µg/mL; in [9], 60.6 µM; in data set [10], above 100 µM. In [3], this molecule showed an MRT last of 9.83 h. The remaining at 0.5 h, 1 µM in data set [4] was 100%. The molecule also yielded an AUC(0-t) in data set [5] of 443 ng·h/mL. Also, the minimum inhibitory concentration (MIC) in data set [6] (Mycobacterium tuberculosis, H37Rv, read-out: MIC) stood at 0.44 µg/mL (≈ 1.11 µM). The Tmax in data set [7] turned out to be 0.5 h. Moreover, the MRT inf in data set [8] was found to be 10.8 h. Further, the Activity entry in data set [11], in data set [13] and in data set [15] was “Non-Toxic” in each case. The molecule further had an AUC(0-inf) in data set [12] of 592 ng·h/mL.

For `CC(=O)NC[C@@H]1OC(=O)N2c3cc(F)c(N4CCSCC4)cc3OC[C@@H]12`, the results for the half-life in data set [1] and in data set [14] were 0.923 h and 14.7 h, respectively. Besides, the IC50 was above 30 µM in data set [2], above 64 µg/mL in the data set with HepG2, above 100 µM in [9] and 44.8 µM in data set [10]. In data set [3], this molecule gave a mean residence time (MRT last) of 7.59 h. Further, in [4], the remaining at 0.5 h, 1 µM came out at 48.7%. Further, the AUC(0-t) in data set [5] was 1160 ng·h/mL. Besides, the minimum inhibitory concentration (MIC) in [6] is 0.03 µg/mL (≈ 0.0787 µM). Also, the Tmax in data set [7] was determined as 0.25 h. The MRT inf in data set [8] is 15.2 h. In addition, the Activity result in [11], in [13] and in data set [15] was “Non-Toxic” each time. The molecule also registered an AUC(0-inf) in [12] of 1190 ng·h/mL.
